Here are results for 15 compounds from ChEMBL document CHEMBL4330152, “α-Carbonic anhydrases are strongly activated by spinaceamine derivatives” (Bioorg Med Chem, 2019).

Assay [1] concerns the target Carbonic anhydrase 4 (Homo sapiens) (UniProt P22748). The assay can be described thus: Activation of human CA-4 incubated for 15 mins prior to testing by stopped flow CO2 hydrase assay. Summed up:
(§1)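 Stopped-flow CO2 hydration at 25 °C, 10 mM Hepes pH 7.5 with 0.1 M NaClO4, phenol red 0.2 mM read at 557 nm over 10 s. CO2 1.7–17 mM. Activators (0.1 mM stocks in water) diluted in buffer down to 1 nM and preincubated 15 min with enzyme. Initial rates from ≥6 traces of first 5–10% of reaction, uncatalysed rate subtracted. Activation constants from competitive steady-state equation.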

Assay [2] has as its target Carbonic anhydrase 1 (Homo sapiens) (UniProt P00915). The assay can be described thus: Activation of human CA-1 incubated for 15 mins prior to testing by stopped flow CO2 hydrase assay. In a few lines: as §1
The target in assay [3] is Carbonic anhydrase 2 (Homo sapiens) (UniProt P00918). Briefly: Activation of human CA-2 incubated for 15 mins prior to testing by stopped flow CO2 hydrase assay. Summed up:
as §1

For assay [4], the target named is Carbonic anhydrase 7 (Homo sapiens) (UniProt P43166). The assay can be described thus: Activation of human CA-7 incubated for 15 mins prior to testing by stopped flow CO2 hydrase assay.

The structures appear in SMILES notation.

Sequence of Carbonic anhydrase 1 (Homo sapiens) (P00915 2-261 limits assumed): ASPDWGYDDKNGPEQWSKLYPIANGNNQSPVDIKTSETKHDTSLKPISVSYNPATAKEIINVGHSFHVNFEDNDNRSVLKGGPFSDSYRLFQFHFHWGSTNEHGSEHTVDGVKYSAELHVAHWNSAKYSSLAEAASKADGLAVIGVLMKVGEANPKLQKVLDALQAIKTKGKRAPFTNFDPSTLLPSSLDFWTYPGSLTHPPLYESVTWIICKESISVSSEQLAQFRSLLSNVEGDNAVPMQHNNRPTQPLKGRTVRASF
Sequence of Carbonic anhydrase 4 (Homo sapiens) (P22748 whole entry): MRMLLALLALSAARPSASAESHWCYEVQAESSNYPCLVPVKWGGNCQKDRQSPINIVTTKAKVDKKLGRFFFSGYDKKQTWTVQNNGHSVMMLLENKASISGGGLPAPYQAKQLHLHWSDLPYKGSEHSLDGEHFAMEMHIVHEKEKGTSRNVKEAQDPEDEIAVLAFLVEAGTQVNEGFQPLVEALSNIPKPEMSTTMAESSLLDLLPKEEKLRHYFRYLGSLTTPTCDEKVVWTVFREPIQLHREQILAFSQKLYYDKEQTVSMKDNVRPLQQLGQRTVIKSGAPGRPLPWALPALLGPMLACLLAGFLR

As for `Cc1ccc(Br)cc1C1NCCc2nc[nH]c21` (stereo not drawn), the KA in assay [1] worked out at 4.42 µM; in assay [2] it was 12.7 µM; in assay [3] it was 15.5 µM; in assay [4], 0.38 µM.

`CN(C)c1ccc(C2NCCc3nc[nH]c32)cc1` (stereo not drawn): the KA in assay [1] stood at 3.14 µM; in assay [2] it was 3.45 µM; in assay [3] it was 7.44 µM; in assay [4] it was 0.59 µM.

On to `COc1ccc(C2NCCc3nc[nH]c32)cc1OC` (stereo not drawn), for which the KA turned out to be 6.17 µM in assay [1], 3.76 µM in assay [2], 0.71 µM in assay [3] and 0.26 µM in assay [4].

`Oc1ccccc1C1NCCc2nc[nH]c21` (stereo not drawn): the KA in assay [1] stood at 3.59 µM; in assay [2] it was 2.52 µM; in assay [3], 1.62 µM; in assay [4], 0.11 µM.

Turning to `Clc1ccc(C2NCCc3[nH]cnc32)cc1` (stereo not drawn), the KA is 50.1 µM in assay [1], 17.6 µM in assay [2], 8.49 µM in assay [3] and 0.84 µM in assay [4].

Consider `COc1cc(C2NCCc3nc[nH]c32)cc(OC)c1OC` (stereo not drawn), for which the KA in assay [1] amounted to 2.84 µM; in assay [2] it was 9.28 µM; in assay [3], 3.26 µM; in assay [4] it was 0.093 µM.

Regarding `Oc1ccc(Br)cc1C1NCCc2nc[nH]c21` (stereo not drawn), the KA amounted to 10.9 µM in assay [1], 4.9 µM in assay [2], 1.03 µM in assay [3] and 0.12 µM in assay [4].

For the compound `Cc1ccc(C2NCCc3nc[nH]c32)cc1` (stereo not drawn), the KA was 7.06 µM in assay [1], 6.27 µM in assay [2], 17.2 µM in assay [3] and 1.03 µM in assay [4].

As for `NCCc1c[nH]cn1`, the KA in assay [1] came to 4.03 µM; in assay [4], 37.6 µM.

With `c1ccc(C2NCCc3[nH]cnc32)cc1` (stereo not drawn), the KA was 63.8 µM in assay [1], 8.12 µM in assay [2], 16.3 µM in assay [3] and 2.69 µM in assay [4].

As to `c1coc(C2NCCc3nc[nH]c32)c1` (stereo not drawn), the KA in assay [1] turned out to be 2.4 µM; in assay [2], 21.5 µM; in assay [3], 5.12 µM; in assay [4], 0.095 µM.

On to `Brc1ccccc1C1NCCc2nc[nH]c21` (stereo not drawn), for which the KA was 4.05 µM in assay [1], 4.3 µM in assay [2], 2.8 µM in assay [3] and 0.082 µM in assay [4].

On to `N#Cc1ccc(C2NCCc3nc[nH]c32)cc1` (stereo not drawn), for which the KA in assay [1] was found to be 5.8 µM; in assay [2], 4.89 µM; in assay [3] it was 7.25 µM; in assay [4] it was 4.26 µM.

For the compound `COc1ccc(C2NCCc3[nH]cnc32)cc1` (stereo not drawn), the KA in assay [1] came out at 6.37 µM; in assay [2], 6.01 µM; in assay [3], 7.31 µM; in assay [4] it was 0.73 µM.

Regarding `Fc1cc(F)c(F)c(C2NCCc3nc[nH]c32)c1F` (stereo not drawn), the KA in assay [1] was found to be 0.52 µM; in assay [2] it was 9.92 µM; in assay [3], 0.6 µM; in assay [4], 0.11 µM.
